PAFAH1B3 FP inh: PAFAH1B3 (human) inhibition; inhibition, % at 3.39 µM; 0.28% of 340,000 active; recombinant PAFAH1B3, FP-rhodamine probe, fluorescence polarization;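 active = inhibition above the screen-wide average of all tested compounds plus 3 SD, cut at about 25% in these data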
VIM-2 inhibitor: inhibitors of Pseudomonas aeruginosa VIM-2 metallo-beta-lactamase. 0.89% of 290,000 active. inhibition, % at 5.6 µM. purified VIM-2, nitrocefin hydrolysis, epi-absorbance fluorescence. AID 1527;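 active = inhibition above the mean of all tested compounds plus 3 SD, cutoff set per screening run, cut at about 7.5% in these data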;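 also: red hydrolysis product quenches plate fluorescence so inhibitors raise well fluorescence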
PAFAH2 FP inh: PAFAH2 (human) inhibition; Q99487; recombinant PAFAH2, FP-rhodamine activity probe, fluorescence polarization; inhibition, % at 3.39 µM; 0.99% of 340,000 active;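 active = inhibition above the mean over all tested compounds plus 3 SD, cut at about 30% in these data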;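 also: inhibitors block probe labeling of enzyme so polarization drops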
IMP-1 inhibitor: blocks Pseudomonas aeruginosa IMP-1 metallo-beta-lactamase; inhibition, % at 5.6 µM; AID 1556; 0.45% of 290,000 active; purified IMP-1, nitrocefin hydrolysis, epi-absorbance fluorescence;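 active = inhibition above the mean plus 3 SD of all compounds in the same screening run, cut at about 4.5% in these data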
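System: Purified recombinant IMP-1 metallo-beta-lactamase enzyme | Measured by: Fluorescence quenching readout, ex 480/em 530 nm | Replication: Singlicate | Incubation: 15 min preincubation plus 25 min reaction at 25 °C | Evaluation: Percent inhibition from optical density relative to buffer-blank wells | Benchmarks: DMSO with and without IMP-1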
PAFAH1B2 inh: blocks human PAF acetylhydrolase 1b catalytic subunit 2; P68402; recombinant PAFAH1B2, FP-rhodamine activity probe, fluorescence polarization; inhibition, % at 3.39 µM; 1.2% of 340,000 active;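 active = inhibition above the mean of all tested compounds plus 3 SD, cut at about 24% in these data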
pPAFAH FP inh: inhibitors of human plasma PAF acetylhydrolase (pPAFAH); Q13093; recombinant pPAFAH, FP-rhodamine probe fluorescence polarization; inhibition, % at 3.39 µM; 1.5% of 330,000 active; AID 463082;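 active = inhibition above the mean inhibition across the screen plus 3 SD, cut at about 25% in these data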;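 also: inhibitors block binding of the rhodamine activity-based probe so polarization drops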
Target sequence (Q13093 whole entry, looked up): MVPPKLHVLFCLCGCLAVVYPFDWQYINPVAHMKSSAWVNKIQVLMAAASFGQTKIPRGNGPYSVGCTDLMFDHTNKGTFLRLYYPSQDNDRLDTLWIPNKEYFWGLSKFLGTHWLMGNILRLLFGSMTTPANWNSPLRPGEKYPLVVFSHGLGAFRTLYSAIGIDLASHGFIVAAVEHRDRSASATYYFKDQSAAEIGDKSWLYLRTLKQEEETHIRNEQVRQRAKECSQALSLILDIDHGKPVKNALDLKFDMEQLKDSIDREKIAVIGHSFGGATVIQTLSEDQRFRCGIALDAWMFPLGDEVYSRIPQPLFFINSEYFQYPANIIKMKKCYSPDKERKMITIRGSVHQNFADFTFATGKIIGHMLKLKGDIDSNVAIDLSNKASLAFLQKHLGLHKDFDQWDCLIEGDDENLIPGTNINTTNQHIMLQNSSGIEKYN
PAFAH1B3 confirm: PAFAH1B3 (human) inhibition, confirmed | shares compounds with PAFAH1B3 FP inh | recombinant PAFAH1B3, FP-Rh activity-based probe, fluorescence polarization | inhibition, % at 3.39 µM | 30% of 390 active | AID 493032;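 active = average inhibition over triplicate runs above the hit cutoff set in the earlier primary screen, cut at about 25% in these data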
Numbers stand for hits; 0 = inactive; - = no result shown. Compounds with a hit are over-represented: about 3.6% of the library has one in this group of screens.

SMILES	PAFAH1B3 FP inh	VIM-2 inhibitor	PAFAH2 FP inh	IMP-1 inhibitor	PAFAH1B2 inh	pPAFAH FP inh	PAFAH1B3 confirm
CC(=O)N(/N=C1\Sc2ccccc2C1=O)c1ccccc1C	41	0	0	0	0	0	54
CN(Cc1ccc(N(C)C)cc1)C(=O)c1cc2ccccc2o1	0	0	0	0	0	0	-
Cc1ccc2c(c1)c1c3n2CCN(C(=O)CN2CCN(C)CC2)C3CCC1 (configuration not stated)	0	0	0	0	0	0	-
COc1cc(/C=C/C(=O)CC(=O)/C=C/c2ccc(O)c(OC)c2)ccc1O	26	0	0	18	0	0	0
O=C(C1=C(c2ccccc2)C(=O)c2ccccc2C1=O)c1ccccc1	58	0	0	0	0	-	26
CCCCn1c(NC(=O)c2ccc(Br)o2)c(S(=O)(=O)c2ccccc2)c2nc3ccccc3nc21	50	0	0	0	0	0	0
COc1ccc2[nH]c3c4c(ccc3c2c1)C(=O)C=CC4=O	37	0	0	0	0	-	0
CC(=O)N(/N=C1\Sc2ccccc2C1=O)c1ccccc1	44	0	0	0	0	-	62
CCN(C(=O)COC(=O)c1ccc([N+](=O)[O-])o1)C1CCCCC1	0	-	0	-	0	0	-
CC1(C)C(=O)OC(c2cccn2-c2ccc([N+](=O)[O-])cc2)C2(CCCCC2)C1=O (configuration not stated)	48	0	0	0	0	0	0
CCOc1cc(C(=O)N(C)CC(=O)Nc2cccc3ccccc23)ccc1OC	0	-	0	-	0	0	-
O=C(c1ncn(Cc2ccccc2)c1C(=O)N1CCN(c2ccccc2)CC1)N1CCN(c2ccccc2)CC1	0	-	0	-	0	0	-
COc1cccc(OCC(=O)NCC2CCCO2)c1 (configuration not stated)	0	-	0	-	0	0	-
COc1cc(/C=C/C(=O)OCC(=O)NC(=O)NC(C)(C)C)cc(OC)c1OC	0	0	0	0	0	0	-
CCCCCCC(=O)Nc1nc(C)c(-c2csc(Nc3ccc(Cl)cc3)n2)s1	28	0	0	0	0	0	0
O=C1NC(c2ccccc2)C(c2ccccc2)N1 (configuration not stated)	50	-	0	-	0	-	39
O=C1/C(=N\S(=O)(=O)c2cccs2)C([n+]2ccccc2)=C([O-])c2ccccc21	49	0	0	0	0	0	35
CN(C(=O)COC(=O)c1cnc(Cl)c(Cl)c1)C1CCCCC1	0	-	0	-	0	0	-
Cc1nc2ccc(NC(=O)CSc3nnc(C)s3)cc2[nH]1	0	0	0	0	0	0	-
Cc1nc2sc3c(c2c(=O)o1)CCCC3	0	0	0	0	0	0	-
CSCC[C@H](NC(=O)Nc1ccc(OC(F)(F)F)cc1)C(=O)O	0	0	0	0	0	0	-
CC(=O)C(C(C)=O)C1(O)C(=O)c2ccccc2C1=O	34	0	0	0	0	0	0
O=C(CSc1nc2ccsc2c(=O)n1CC1CCC(C(=O)O)CC1)c1ccc(Cl)cc1 (configuration not stated)	27	0	0	14	0	0	0
CCCCc1nc2cc(C(=O)N3CCCC3)ccc2o1	0	0	0	0	0	0	-
O=C1c2ccccc2[C@@H]2C[C@H]3O[C@H]3CCN12	0	-	0	-	0	0	-
O=C(O)c1ccc(NS(=O)(=O)c2ccc3c(c2)C(=O)c2ccccc2C3=O)cc1	-	0	-	0	-	0	-
N#Cc1c(N)oc(-c2ccco2)c1-c1ccco1	0	0	0	0	0	0	-
CCn1c2ccccc2c2nnc(SCC(N)=O)nc21	0	0	0	0	0	0	-
COC(=O)CCC(=O)OC1(C)C(=O)C2=CN(CCc3ccccn3)C(c3ccc(OC)cc3)=CC2=C(Br)C1=O (configuration not stated)	30	-	0	-	0	0	0
O=C1Nc2ccc(Br)cc2C12NNc1ccccc1O2 (configuration not stated)	27	0	0	0	0	29	0
